Results published in paper PMC11790068 (Journal of medicinal chemistry, 2015).
Entries after “also recorded” stand apart in the source; their conditions may differ.

Key:
[1] = tested on: CT-L activity of purified 20S human proteasomes (β5, β5i, β1i); assay: Enzyme kinetics assay, CT-L activity of purified 20S proteasomes; type: biochemical; details: for Inhibition of the CT-L activity of purified proteasomes: purified 20S CP and IP, β5, β5i, β1i, result in words; for Activation of the CT-L activity of proteasomes: at 10 μM, purified proteasomes
In short: (§1)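 Purified human 20S constitutive and immunoproteasome (0.5 µg/mL) was preincubated with test compound for 30 min at room temperature in 20 mM Tris-HCl, 0.5 mM EDTA, 0.035% SDS. Reactions were started with a subunit-selective AMC substrate: β1 Ac-nLPnLD-AMC 100 µM; β2/β2i Boc-LRR-AMC 200 µM; β5 Ac-WLA-AMC 20 µM; β1i Ac-PAL-AMC 100 µM; β5i Ac-ANW-AMC 100 µM. AMC fluorescence (ex 360/em 460 nm) was followed for 90 min at room temperature.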

[2] = tested on: proteasomal CT-L activity of RPMI 8226 cell extracts; assay: CT-L activity of proteasomes in cell extracts; type: biochemical, human; details: result in words
In short: (§2)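 Cytosolic extracts of RPMI-8226 cells were prepared by the Kisselev and Goldberg method and used in place of purified 20S proteasome. Hydrolysis of fluorogenic substrates was measured as AMC release: Suc-LLVY-AMC for CT-L, Z-LLE-AMC for C-L and Boc-LRR-AMC for T-L activity. Fluorescence was read at excitation 360 and emission 460 nm.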

[3] = biological target: T1, proteasomal C-L activity of RPMI 8226 cell extracts (Homo sapiens, UniProt P28072); assay: C-L activity of proteasomes in cell extracts; type: biochemical; details: result in words
T1 sequence (P28072 1-239): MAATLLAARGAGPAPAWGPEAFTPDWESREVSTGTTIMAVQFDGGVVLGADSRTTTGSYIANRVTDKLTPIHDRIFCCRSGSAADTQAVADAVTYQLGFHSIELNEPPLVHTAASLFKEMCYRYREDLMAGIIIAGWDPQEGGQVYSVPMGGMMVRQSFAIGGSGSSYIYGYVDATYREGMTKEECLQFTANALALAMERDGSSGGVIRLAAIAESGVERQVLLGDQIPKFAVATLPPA
In short: as §2

[4] = tested on: proteasomal T-L activity of RPMI 8226 cell extracts; assay: T-L activity of proteasomes in cell extracts; type: biochemical, human; details: result in words
In short: as §2

[5] = tested on: proteasome in RPMI 8226 cell lysates (Suc-LLVY-AMC hydrolysis); assay: Jump dilution reversibility assay; type: biochemical, human
In short: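 RPMI 8226 lysate (30 µg total protein) was incubated with test compound at 10 µM in 20S proteasome assay buffer for 30 min at room temperature. Baseline Suc-LLVY-AMC hydrolysis was recorded in a cuvette. The mixture was then rapidly diluted 25-fold in assay buffer (10 to 0.4 µM compound), and substrate hydrolysis was monitored for about 30 min.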

[6] = tested on: cancer cell lines including LNCaP prostate cancer cells; assay: Cytotoxicity of G4-1 in cancer cell lines; type: cell-based, human; details: variety of cancer cell lines including LNCaP; 72 h
In short: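 Log-phase adherent cells were seeded at 7,000–10,000 per well; suspension RPMI 8226 cells were pelleted and seeded at 10,000 per well. Viability was read after 72 h by CellTiter Glo luminescence or CellTiter 96 Aqueous One absorbance.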

[7] = tested on: BxPC-3 cell lines with acquired resistance to bortezomib or carfilzomib; assay: Cytotoxicity in bortezomib- or carfilzomib-resistant BxPC-3 sublines; type: cell-based, human; details: BxPC-3 sublines adapted to 60 nM bortezomib or 200 nM carfilzomib
LNCaP tumors = assay: In vivo efficacy assay, LNCaP xenograft; set-up: species or system mouse; details: 5 mg/kg i.p. twice a week for 4 weeks
[8] = biological target: C-L activity responsible β1 subunit of purified 20S human proteasome (Homo sapiens, UniProt P28072); assay: Enzyme kinetics assay, C-L activity of purified 20S proteasome; type: biochemical; details: result in words
In short: as §1

Cc1ccc(OS(=O)(=O)c2cccc(C(F)(F)F)c2)c(-c2cc(-c3ccccc3)n(CC(=O)N[C@@H]3CCNC3)n2)c1 [G4-1]
Inhibition of the CT-L activity of purified proteasomes [1]: most potent inhibitor
Inhibition of proteasomal CT-L activity of cell extracts [2]: effectively inhibit
Inhibition of proteasomal C-L activity of cell extracts [3]: effectively inhibit
Activity against the T-L activity of cell extracts [4]: no activity
Inhibition of proteasomal activity after preincubation ([5]; 10 μM, 30 min preincubation with RPMI 8226 cell extracts): nearly complete inhibition
Inhibitor dissociation half-life ([5]; after 25-fold dilution from 10 to 0.4 μM): approximately 3.2 min
Mode of proteasome inhibition ([5]; jump dilution, upward curvature of progress curve): reversibility
Anticancer activity against cancer cell lines [6]: good anticancer activity
Impact of acquired resistance to bortezomib or carfilzomib on anticancer effect [7]: not negatively impacted
Body weight of mice over the course of treatment (LNCaP tumors): maintained normal weight gain
Systemic toxicity in mice (LNCaP tumors): without apparent systemic toxicity
Tumor growth in vivo (LNCaP tumors; nude mice bearing LNCaP tumors): effectively suppressed tumor growth

CC1=C(COC(=O)Cn2nc(-c3cc(C)ccc3OS(=O)(=O)c3cccc(C(F)(F)F)c3)cc2-c2ccccc2)Cc2ccccc21 [G4-16]
Activation of the CT-L activity of proteasomes [1]: up to 200%

Cc1ccc(OS(=O)(=O)c2cccc(C(F)(F)F)c2)c(-c2cc(C3CCCCC3)n(CCN[C@@H]3CCNC3)n2)c1 [G4-40]
Inhibition of the CT-L activity of purified proteasomes [1]: potently inhibit

Cc1ccc(OS(=O)(=O)c2cccc(C(F)(F)F)c2)c(-c2cc(C3CCCNC3)n(CCN[C@@H]3CCNC3)n2)c1 (stereo partly shown) [G4-41]
Inhibition of the CT-L activity of purified proteasomes [1]: potently inhibit

Cc1ccc(OS(=O)(=O)c2cccc(C(F)(F)F)c2)c(-c2cc(C3CCCN(C(=O)N[C@@H]4CCNC4)C3)n(CCN[C@@H]3CCNC3)n2)c1 (stereo partly shown) [G4-42]
Inhibition of the CT-L activity of purified proteasomes [1]: potently inhibit

Cc1ccc(OS(=O)(=O)c2cccc(C(F)(F)F)c2)c(-c2cc(-c3ccccc3)n(CCN[C@@H]3CCNC3)n2)c1 [G4]
Inhibition of the CT-L activity of purified proteasomes [1]: potently inhibit; also recorded: selectively inhibits; also recorded: preferentially inhibits
Inhibition of the C-L activity (β1) of purified proteasome [8]: selectively inhibits; also recorded: preferentially inhibits

Cc1ccc(OS(=O)(=O)c2ccc(F)c([N+](=O)[O-])c2)c(-c2cc(-c3ccccc3)n(CCN[C@@H]3CCNC3)n2)c1 [G4–21]
Activation of the CT-L activity of proteasomes [1]: up to 200%
